Experimental data from ChEMBL document CHEMBL2412977, “Synthetic studies of centromere-associated protein-E (CENP-E) inhibitors: 1.Exploration of fused bicyclic core scaffolds using electrostatic potential map” (Bioorg Med Chem, 2013).

Assays:
[1] = target: T1, Centromere-associated protein E (Homo sapiens, UniProt Q02224); assay: Inhibition of human ATPase activity of CENP-E motor domain assessed as ADP production after 60 mins by ADP-Glo luminescence assay
[2] = target: T1, Centromere-associated protein E; assay: Inhibition of ATPase activity of CENP-E motor domain (unknown origin) by high throughput screening assay
[3] = Permeability of the compound at pH 7.4 by PAMPA; format: ADME; conditions: read-out: permeability
Summary of the method: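 Passive permeability measured in a parallel artificial membrane permeability assay (PAMPA) system at pH 7.4, reported in nm/sec.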

HeLa = assay: Induction of mitotic arrest in human HeLa cells assessed as accumulation of phosphorylated histone H3 after 16 hrs by FACS analysis; format: functional, cell-based
Summary of the method: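 HeLa cells scored for phosphorylated histone H3 positive cell count (%) by FACS. EC50 is the concentration giving a response halfway between baseline and maximum p-HH3 positive count.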

T1 sequence (Q02224 whole entry, the tested form may be a part): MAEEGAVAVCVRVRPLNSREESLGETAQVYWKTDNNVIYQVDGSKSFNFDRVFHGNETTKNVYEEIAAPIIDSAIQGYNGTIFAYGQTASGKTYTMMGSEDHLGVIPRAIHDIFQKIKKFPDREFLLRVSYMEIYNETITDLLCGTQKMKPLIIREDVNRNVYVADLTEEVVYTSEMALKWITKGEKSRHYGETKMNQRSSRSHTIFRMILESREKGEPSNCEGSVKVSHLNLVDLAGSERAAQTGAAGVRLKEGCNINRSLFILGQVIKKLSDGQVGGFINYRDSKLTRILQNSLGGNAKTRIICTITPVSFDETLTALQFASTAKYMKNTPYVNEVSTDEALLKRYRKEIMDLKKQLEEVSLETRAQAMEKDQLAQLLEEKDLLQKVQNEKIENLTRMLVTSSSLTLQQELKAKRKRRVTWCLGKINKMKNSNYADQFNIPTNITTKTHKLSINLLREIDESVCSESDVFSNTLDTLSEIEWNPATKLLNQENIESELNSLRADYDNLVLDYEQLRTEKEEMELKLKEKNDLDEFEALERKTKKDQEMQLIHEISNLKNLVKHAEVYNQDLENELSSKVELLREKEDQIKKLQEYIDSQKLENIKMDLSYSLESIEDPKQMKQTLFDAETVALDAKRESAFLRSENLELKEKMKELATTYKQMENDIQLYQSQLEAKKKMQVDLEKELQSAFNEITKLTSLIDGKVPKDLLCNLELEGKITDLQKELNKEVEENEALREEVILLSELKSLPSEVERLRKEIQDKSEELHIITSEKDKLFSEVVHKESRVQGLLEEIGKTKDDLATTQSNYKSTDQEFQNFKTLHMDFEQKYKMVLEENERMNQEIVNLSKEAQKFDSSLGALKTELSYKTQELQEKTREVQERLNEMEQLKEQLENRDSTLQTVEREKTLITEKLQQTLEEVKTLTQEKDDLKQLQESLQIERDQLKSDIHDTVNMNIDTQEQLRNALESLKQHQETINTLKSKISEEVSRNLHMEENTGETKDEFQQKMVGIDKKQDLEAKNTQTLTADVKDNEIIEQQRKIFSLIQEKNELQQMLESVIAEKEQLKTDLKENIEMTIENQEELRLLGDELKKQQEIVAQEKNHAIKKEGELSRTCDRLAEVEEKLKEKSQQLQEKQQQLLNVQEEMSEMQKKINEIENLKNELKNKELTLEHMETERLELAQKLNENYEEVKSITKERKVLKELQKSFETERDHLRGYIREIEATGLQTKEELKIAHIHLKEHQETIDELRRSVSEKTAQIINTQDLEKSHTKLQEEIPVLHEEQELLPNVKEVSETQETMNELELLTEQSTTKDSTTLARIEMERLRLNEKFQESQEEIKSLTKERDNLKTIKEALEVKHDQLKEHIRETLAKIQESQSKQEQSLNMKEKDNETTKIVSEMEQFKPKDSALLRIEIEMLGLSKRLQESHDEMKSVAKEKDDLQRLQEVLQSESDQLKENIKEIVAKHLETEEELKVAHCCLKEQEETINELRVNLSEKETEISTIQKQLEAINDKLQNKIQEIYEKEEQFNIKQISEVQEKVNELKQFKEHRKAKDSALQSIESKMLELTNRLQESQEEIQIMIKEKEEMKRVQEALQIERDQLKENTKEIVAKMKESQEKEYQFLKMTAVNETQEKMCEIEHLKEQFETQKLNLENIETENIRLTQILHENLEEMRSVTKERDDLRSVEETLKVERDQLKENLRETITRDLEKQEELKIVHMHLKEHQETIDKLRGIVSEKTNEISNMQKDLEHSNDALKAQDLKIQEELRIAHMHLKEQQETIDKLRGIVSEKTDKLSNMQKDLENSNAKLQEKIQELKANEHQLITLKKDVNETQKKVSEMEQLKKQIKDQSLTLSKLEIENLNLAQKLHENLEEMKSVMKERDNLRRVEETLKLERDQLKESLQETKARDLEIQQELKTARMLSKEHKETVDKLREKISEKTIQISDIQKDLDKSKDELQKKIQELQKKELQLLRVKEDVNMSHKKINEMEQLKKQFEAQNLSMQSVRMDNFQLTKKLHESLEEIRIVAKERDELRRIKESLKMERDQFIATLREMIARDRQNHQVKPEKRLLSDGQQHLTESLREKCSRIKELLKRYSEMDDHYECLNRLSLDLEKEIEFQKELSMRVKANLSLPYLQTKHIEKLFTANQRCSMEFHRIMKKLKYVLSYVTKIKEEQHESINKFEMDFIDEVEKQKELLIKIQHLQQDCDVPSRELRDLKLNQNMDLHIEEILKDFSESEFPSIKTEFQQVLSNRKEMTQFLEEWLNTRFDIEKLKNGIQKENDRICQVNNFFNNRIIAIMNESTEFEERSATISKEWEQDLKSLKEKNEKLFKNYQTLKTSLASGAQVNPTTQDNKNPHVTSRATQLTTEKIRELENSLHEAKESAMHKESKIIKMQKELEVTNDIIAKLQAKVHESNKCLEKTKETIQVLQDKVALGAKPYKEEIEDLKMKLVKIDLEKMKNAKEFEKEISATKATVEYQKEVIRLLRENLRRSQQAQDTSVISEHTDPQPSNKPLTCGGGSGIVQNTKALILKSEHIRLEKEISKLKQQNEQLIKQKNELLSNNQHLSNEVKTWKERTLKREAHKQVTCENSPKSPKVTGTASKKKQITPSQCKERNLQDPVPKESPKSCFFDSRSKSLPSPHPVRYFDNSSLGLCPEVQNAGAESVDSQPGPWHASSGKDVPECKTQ

Compound | IC50 [1] [nM] | other results
CN(Cc1ccc(Cl)c(Cl)c1)C(=O)c1c(-c2ccc(F)cc2)c2cscc2c(=O)n1CCO | 1800 | 
CN(Cc1ccc(Cl)c(Cl)c1)C(=O)c1c(-c2ccc(F)cc2)c2cscc2c(=O)n1C | 1500 | IC50 [2]: 1500 nM
CN(C)CCN(Cc1ccc(Cl)c(Cl)c1)C(=O)c1cc2scc(Cl)c2n1-c1ccc(F)cc1 | 35 | 
CN(C)CCN(Cc1ccc(Cl)c(Cl)c1)C(=O)c1cc2scc(Br)c2n1-c1ccc(F)cc1 | 32 | Papp [3]: 4.1 ×10⁻⁶ cm/s; EC50 (HeLa): 3000 nM
Cc1c(C(=O)N(CCN(C)C)Cc2ccc(Cl)c(Cl)c2)n(-c2ccc(F)cc2)c2ccccc12 | 2100 | 
CN(Cc1cc(C(F)(F)F)cc(C(F)(F)F)c1)C(=O)c1c(-c2ccc(F)cc2)c2cscc2c(=O)n1C |  | IC50 [2]: 2100 nM
Cc1csc2cc(C(=O)N(CCN(C)C)Cc3ccc(Cl)c(Cl)c3)n(-c3ccc(F)cc3)c12 | 370 | 
CN(C)CCN(Cc1ccc(Cl)c(Cl)c1)C(=O)c1cc2scc(C(F)(F)F)c2n1-c1ccc(F)cc1 | 140 | 
CN(C)CCN(Cc1ccc(Cl)c(Cl)c1)C(=O)c1cc2sccc2n1-c1ccc(F)cc1 | 2000 | 
CN(C)CCN(Cc1ccc(Cl)c(Cl)c1)C(=O)c1c(-c2ccc(F)cc2)c2cscc2c(=O)n1C | 100 | 
CN(C)CCN(Cc1ccc(Cl)c(Cl)c1)C(=O)c1c(-c2ccc(F)cc2)c2ccccc2n1C | 8500 | 
CN(C)CCn1c(C(=O)N(C)Cc2ccc(Cl)c(Cl)c2)c(-c2ccc(F)cc2)c2cscc2c1=O | 72 | 
CN(C)CCN(Cc1ccc(Cl)c(Cl)c1)C(=O)c1cc2scc(C#N)c2n1-c1ccc(F)cc1 | 540 | 
CN(C)CCN(Cc1ccc(Cl)c(Cl)c1)C(=O)c1nc2cccc(Br)n2c1-c1ccc(F)cc1 | 50 | Papp [3]: 35.3 ×10⁻⁶ cm/s; EC50 (HeLa): 1540 nM
CN(C)CCCn1c(C(=O)N(C)Cc2ccc(Cl)c(Cl)c2)c(-c2ccc(F)cc2)c2cscc2c1=O | 300 | 
